Tests used:
[1] = Inhibition of Cu2+ induced human amyloid beta (1 to 42) aggregation at 25 uM after 24 hrs by Thioflavin T based fluorometric assay relative to control
Procedure, shortened: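 Aβ1-42 (25 µM) and Cu2+ (25 µM) in HEPES buffer (20 mM, pH 6.6, 150 mM NaCl), with or without compound (25 µM final), incubated 24 h at 37 °C. ThT (5 µM) in glycine-NaOH, pH 8.5, added and fluorescence read. Triplicate; three independent experiments.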

[2] = target: T1, Amyloid-beta precursor protein (Homo sapiens, UniProt P05067); assay: Disaggregation of self-induced preformed fibrils of human amyloid beta (1 to 42) at 25 uM after 24 hrs by Thioflavin T based fluorometric assay relative to control
T1 sequence (P05067 whole entry): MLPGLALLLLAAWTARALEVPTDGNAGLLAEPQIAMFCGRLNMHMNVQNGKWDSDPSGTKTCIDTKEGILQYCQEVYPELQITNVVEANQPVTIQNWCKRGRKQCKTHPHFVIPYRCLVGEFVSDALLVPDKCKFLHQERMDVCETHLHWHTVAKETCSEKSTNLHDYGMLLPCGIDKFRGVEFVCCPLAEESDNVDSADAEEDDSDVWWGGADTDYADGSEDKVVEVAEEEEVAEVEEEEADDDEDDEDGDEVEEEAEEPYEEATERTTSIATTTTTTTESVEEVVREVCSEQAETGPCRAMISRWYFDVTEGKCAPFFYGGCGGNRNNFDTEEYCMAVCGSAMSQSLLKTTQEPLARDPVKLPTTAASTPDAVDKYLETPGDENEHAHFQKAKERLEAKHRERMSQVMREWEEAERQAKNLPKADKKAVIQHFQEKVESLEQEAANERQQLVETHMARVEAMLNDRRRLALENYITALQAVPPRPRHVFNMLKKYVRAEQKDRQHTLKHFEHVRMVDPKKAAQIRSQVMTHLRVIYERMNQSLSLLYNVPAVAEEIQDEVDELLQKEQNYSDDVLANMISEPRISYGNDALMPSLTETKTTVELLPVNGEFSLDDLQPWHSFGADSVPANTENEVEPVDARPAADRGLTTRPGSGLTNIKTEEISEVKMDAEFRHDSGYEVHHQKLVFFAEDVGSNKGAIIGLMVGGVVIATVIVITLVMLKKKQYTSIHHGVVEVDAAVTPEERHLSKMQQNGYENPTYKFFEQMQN
Procedure, shortened: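 Aβ1-42 diluted in HEPES buffer (20 mM, pH 6.6, 150 mM NaCl) and pre-aggregated 24 h at 37 °C. Compound (25 µM) then added for another 24 h at 37 °C on a sealed plate. Remaining fibrils read by ThT fluorescence in glycine-NaOH, pH 8.5. Triplicate; three independent experiments.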

Acetylcholinesterase [3] = target: Acetylcholinesterase (Electrophorus electricus, UniProt O42275); assay: Inhibition of electric eel AChE using acetylthiocholine iodide as substrate after 15 mins by Ellman's method
Acetylcholinesterase (Electrophorus electricus, UniProt O42275), sequence (O42275 whole entry): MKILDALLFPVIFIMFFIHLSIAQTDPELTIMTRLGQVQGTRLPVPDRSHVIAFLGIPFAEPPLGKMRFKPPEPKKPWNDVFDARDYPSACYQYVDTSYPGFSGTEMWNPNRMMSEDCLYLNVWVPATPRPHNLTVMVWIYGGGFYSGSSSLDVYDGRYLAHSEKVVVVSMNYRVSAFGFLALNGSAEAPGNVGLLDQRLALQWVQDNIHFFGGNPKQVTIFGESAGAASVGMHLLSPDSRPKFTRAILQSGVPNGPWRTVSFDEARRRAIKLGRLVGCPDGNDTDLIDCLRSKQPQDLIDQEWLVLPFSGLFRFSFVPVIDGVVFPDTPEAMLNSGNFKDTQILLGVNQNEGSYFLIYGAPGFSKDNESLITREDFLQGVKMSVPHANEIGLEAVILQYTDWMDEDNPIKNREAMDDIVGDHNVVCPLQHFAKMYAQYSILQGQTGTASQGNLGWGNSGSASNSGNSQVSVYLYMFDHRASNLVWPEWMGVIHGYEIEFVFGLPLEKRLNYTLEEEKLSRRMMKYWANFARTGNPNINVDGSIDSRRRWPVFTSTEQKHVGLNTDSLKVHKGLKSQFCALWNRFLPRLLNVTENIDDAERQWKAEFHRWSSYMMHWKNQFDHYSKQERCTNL

[4] = Antioxidant activity assessed as trolox equivalent of APPH-induced radical scavenging activity at 5 uM preincubated for 15 mins followed by AAPH addition measured every minute for 90 mins by ORAC fluorescein assay; format: functional
Procedure, shortened: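 ORAC-FL in 75 mM phosphate buffer, pH 7.4. Fluorescein (150 nM final) and sample (tested at 1–10 µM) incubated 15 min at 37 °C. AAPH (12 mM final) then added, and fluorescence (ex 485/em 535 nm) read every minute for 90 min. Trolox standard 1–8 µM; result expressed as µM Trolox equivalent per µM compound. Duplicate wells; three independent experiments.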

[5] = target: T1, Amyloid-beta precursor protein; assay: Inhibition of human amyloid beta (1 to 42) self-induced aggregation after 24 hrs by Thioflavin T based fluorometric assay
Procedure, shortened: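 Self-induced Aβ1-42 aggregation (25 µM peptide) in phosphate buffer, pH 7.4, for 24 h at 37 °C with varying compound concentrations. Aggregation read by ThT fluorescence (5 µM ThT, glycine-NaOH pH 8.5).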

[6] = target: T1, Amyloid-beta precursor protein; assay: Inhibition of human amyloid beta (1 to 42) self-induced aggregation at 25 uM after 24 hrs by Thioflavin T based fluorometric assay relative to control
Procedure, shortened: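 Aβ1-42 (25 µM final) incubated with compound (25 µM final) in 50 mM phosphate buffer, pH 7.4, for 24 h at 37 °C under a sealing film. ThT (5 µM) in 50 mM glycine-NaOH, pH 8.5, then added and fluorescence measured. Triplicate; mean ± SD of three independent experiments.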

Butyrylcholinesterase = Butyrylcholinesterase (Rattus norvegicus, UniProt Q9JKC1); assay: Inhibition of rat serum BuChE using butyrylthiocholine iodide as substrate after 15 mins by Ellman's method; format: ADME
Butyrylcholinesterase, sequence (Q9JKC1 whole entry): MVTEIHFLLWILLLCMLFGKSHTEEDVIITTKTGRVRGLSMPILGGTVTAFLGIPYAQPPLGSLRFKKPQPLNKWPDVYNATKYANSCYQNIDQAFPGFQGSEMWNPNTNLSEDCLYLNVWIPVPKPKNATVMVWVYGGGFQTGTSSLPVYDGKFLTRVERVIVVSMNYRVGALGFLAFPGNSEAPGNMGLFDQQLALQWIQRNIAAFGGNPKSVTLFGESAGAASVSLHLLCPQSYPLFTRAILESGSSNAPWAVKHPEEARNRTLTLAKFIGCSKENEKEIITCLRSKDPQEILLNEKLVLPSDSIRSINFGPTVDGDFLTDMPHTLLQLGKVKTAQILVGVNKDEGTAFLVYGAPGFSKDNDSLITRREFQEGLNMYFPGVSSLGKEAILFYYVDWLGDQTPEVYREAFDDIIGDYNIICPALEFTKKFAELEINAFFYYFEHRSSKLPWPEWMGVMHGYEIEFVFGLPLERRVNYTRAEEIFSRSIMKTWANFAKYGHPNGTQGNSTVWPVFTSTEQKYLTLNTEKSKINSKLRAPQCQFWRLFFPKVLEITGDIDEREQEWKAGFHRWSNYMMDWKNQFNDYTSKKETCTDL

[7] = Disaggregation of Cu2+ induced preformed fibrils of human amyloid beta (1 to 42) at 25 uM after 24 hrs by Thioflavin T based fluorometric assay relative to control
Procedure, shortened: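 Aβ1-42 (25 µM) with Cu2+ (25 µM) in HEPES buffer pre-aggregated 24 h at 37 °C. Compound (25 µM) then added for a further 24 h at 37 °C. Fibril content measured by ThT fluorescence (glycine-NaOH, pH 8.5). Triplicate; three independent experiments.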

Acetylcholinesterase [8] = target: T2, Acetylcholinesterase (Rattus norvegicus, UniProt P37136); assay: Inhibition of rat cortex AChE using acetylthiocholine iodide as substrate after 15 mins by Ellman's method
T2 sequence (P37136 whole entry): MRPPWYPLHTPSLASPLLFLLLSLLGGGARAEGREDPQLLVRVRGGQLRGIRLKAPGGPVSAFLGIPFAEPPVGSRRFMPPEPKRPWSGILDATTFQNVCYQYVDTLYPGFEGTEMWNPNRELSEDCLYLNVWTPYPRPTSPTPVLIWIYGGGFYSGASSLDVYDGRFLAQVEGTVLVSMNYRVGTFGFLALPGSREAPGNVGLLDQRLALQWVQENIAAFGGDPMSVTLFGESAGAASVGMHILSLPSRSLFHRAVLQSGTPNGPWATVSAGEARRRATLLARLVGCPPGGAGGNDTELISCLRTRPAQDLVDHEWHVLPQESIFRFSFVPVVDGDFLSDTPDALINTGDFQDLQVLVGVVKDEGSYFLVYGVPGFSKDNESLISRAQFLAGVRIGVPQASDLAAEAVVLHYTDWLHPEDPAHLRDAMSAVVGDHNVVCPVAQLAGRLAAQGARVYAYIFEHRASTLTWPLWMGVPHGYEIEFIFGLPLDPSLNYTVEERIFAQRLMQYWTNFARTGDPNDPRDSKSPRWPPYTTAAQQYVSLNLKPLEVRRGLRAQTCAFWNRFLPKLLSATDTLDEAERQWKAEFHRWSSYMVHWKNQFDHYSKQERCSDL

[9] = Anti-inflammatory activity in […] cells assessed as inhibition of LPS-stimulated TNFalpha release at 2.5 uM preincubated for 30 mins followed by LPS stimulation and measured after 24 hrs by ELISA relative to control; format: functional; settings: BV-2
Procedure, shortened: (§1)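 Confluent BV-2 cells in DMEM preincubated 30 min with compound, tested over 0.5–10 µM, then stimulated with LPS (1.0 µg/mL) for 24 h. Released TNF-α measured by ELISA following kit instructions. Triplicate wells; mean ± SD of three independent experiments.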

[10] = Anti-inflammatory activity in […] cells assessed as inhibition of LPS-stimulated NO release at 10 uM preincubated for 30 mins followed by LPS stimulation and measured after 24 hrs by Griess reagent based assay relative to control; format: functional; settings: BV-2
Procedure, shortened: (§2)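 BV-2 cells cultured 24 h in DMEM (10% FBS, glutamine, pyruvate, pen/strep) at 37 °C, 5% CO2. Compound (DMSO stock diluted in PBS) added 30 min before LPS (1.0 µg/mL), then 24 h. Nitrite in supernatant measured by Griess reagent for 10 min at room temperature, A540, against a NaNO2 standard curve. Triplicate wells; mean ± SD of three independent experiments.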

[11] = Anti-inflammatory activity in […] cells assessed as inhibition of LPS-stimulated NO release at 2.5 uM preincubated for 30 mins followed by LPS stimulation and measured after 24 hrs by Griess reagent based assay relative to control; format: functional; settings: BV-2; procedure, shortened: as §2
[12] = Cytotoxicity against […] cells assessed as decrease in cell viability up to 10 uM preincubated for 30 mins followed by LPS stimulation and measured after 24 hrs by MTT assay; format: cell-based
Procedure, shortened: (§3)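 BV-2 cells grown 24 h, then treated with compound (0.5, 2.5, 10.0 µM) for 30 min, with or without LPS (1.0 µg/mL), for a further 24 h. MTT (5 mg/mL) added for 4 h, formazan dissolved in DMSO, A490 read. Viability given as percent of untreated cells. Triplicate wells; three independent experiments.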

[13] = Anti-inflammatory activity in […] cells assessed as inhibition of LPS-stimulated TNFalpha release at 10 uM preincubated for 30 mins followed by LPS stimulation and measured after 24 hrs by ELISA relative to control; format: functional; settings: BV-2; procedure, shortened: as §1
[14] = Cytotoxicity against […] cells assessed as decrease in cell viability up to 10 uM measured after 24 hrs by MTT assay; format: cell-based; procedure, shortened: as §3

SMILES | inhibition [1] [%] | Activity [2] [%] | IC50 (Acetylcholinesterase [3]) [µM] | Activity [4] [equiv] | IC50 [5] [µM] | inhibition [6] [%] | IC50 (Butyrylcholinesterase) [µM] | Activity [7] [%] | IC50 (Acetylcholinesterase [8]) [µM] | inhibition at 2.5 µM [9] [%] | inhibition at 10 µM [10] [%] | inhibition at 2.5 µM [11] [%] | Activity [12] | inhibition at 10 µM [13] [%] | Activity [14]
CN(CCCNC(=O)c1cc(O)c(C(=O)NCCCN(C)Cc2ccccc2)cc1O)Cc1ccccc1 | 81.2 | 68.5 | 14.1 | 1.21 | 3.98 | 85 | > 100 | 71.3 | 11.3 |  |  |  |  |  | 
CN(CCCCNC(=O)c1cc(O)c(C(=O)NCCCCN(C)Cc2ccccc2)cc1O)Cc1ccccc1 | 77.6 | 67.7 | 12.6 | 1.52 | 3.55 | 90 | > 100 | 77.9 | 5.21 |  |  |  |  |  | 
O=C(NCCCCN1CCOc2ccccc2C1)c1cc(O)c(C(=O)NCCCCN2CCOc3ccccc3C2)cc1O | 74 | 67.4 | 64.8 | 1.02 | 5.47 | 71.6 | > 100 | 85.3 | 30.8 |  |  |  |  |  | 
CCN(CCCCNC(=O)c1cc(O)c(C(=O)NCCCCN(CC)Cc2ccccc2)cc1O)Cc1ccccc1 | 84.1 | 81.1 | 14 | 0.93 | 3.86 | 88 | > 100 | 80 | 4.05 |  |  |  |  |  | 
CCN(CCCCNC(=O)c1cc(O)c(C(=O)NCCCCN(CC)Cc2ccc(N(C)C)cc2)cc1O)Cc1ccc(N(C)C)cc1 | 82.5 | 60.4 | 47.4 | 3.23 | 3.16 | 99.9 | > 100 | 84.7 | 27.4 |  |  |  |  |  | 
COc1ccccc1CN(C)CCCCCCNC(=O)c1cc(O)c(C(=O)NCCCCCCN(C)Cc2ccccc2OC)cc1O | 85.3 | 76.3 | 6.11 | 0.62 | 2.31 | 99.7 | 40.5 | 89.8 | 10.6 |  |  |  |  |  | 
CC(C(=O)O)c1ccc(-c2ccccc2)c(F)c1 (stereo not given) [FLURBIPROFEN] |  |  |  |  |  |  |  |  |  | 9.6 | 23 | 11.8 | Non-Toxic | 30.3 | Non-Toxic
CCN(CCCCNC(=O)c1cc(O)c(C(=O)NCCCCN(CC)Cc2ccccc2N(C)C)cc1O)Cc1ccccc1N(C)C | 69.4 | 64.4 | 10.8 | 1.16 | 3.71 | 99.7 | > 100 | 83.3 | 4.17 |  |  |  |  |  | 
CCN(CCCCCCNC(=O)c1cc(O)c(C(=O)NCCCCCCN(CC)Cc2ccccc2)cc1O)Cc1ccccc1 | 74.3 | 83.5 | 22.9 | 1.27 | 2.8 | 91.4 | 47.2 | 82.3 | 4.6 |  |  |  |  |  | 
COc1ccccc1CN(C)CCCNC(=O)c1cc(O)c(C(=O)NCCCN(C)Cc2ccccc2OC)cc1O | 70.4 | 70.1 | 39.7 | 1.37 | 3.63 | 93.5 | 17.3 | 73.5 | 9.21 |  |  |  |  |  | 
CCN(CCCNC(=O)c1cc(O)c(C(=O)NCCCN(CC)Cc2ccccc2)cc1O)Cc1ccccc1 | 57.6 | 62.7 | 26.8 | 0.95 | 4.2 | 81 | > 100 | 70.6 | 7.8 |  |  |  |  |  | 
CCOC(=O)c1cc(O)c(C(=O)OCC)cc1O | 30.7 |  | > 100 | 0.96 |  | 6.5 | > 100 |  | > 100 |  |  |  |  |  | 
O=C(O)c1cc(O)c(C(=O)O)cc1O | 8.1 |  | > 100 | 4.7 |  | 4.7 | > 100 |  | > 100 | 5.9 | 12.5 | 8.3 | Non-Toxic | 18.2 | Non-Toxic
CN(CCCCCCNC(=O)c1cc(O)c(C(=O)NCCCCCCN(C)Cc2ccccc2)cc1O)Cc1ccccc1 | 89.1 | 80.9 | 13.1 | 1.01 | 2.37 | 99.8 | 41.9 | 89.3 | 5.6 |  |  |  |  |  | 
COc1cc(/C=C/C(=O)CC(=O)/C=C/c2ccc(O)c(OC)c2)ccc1O | 66 |  |  |  |  |  |  | 54.7 |  |  |  |  |  |  | 
